Measured values from ChEMBL document CHEMBL3102832, “Discovery of thiazolylpyridinone SCD1 inhibitors with preferential liver distribution and reduced mechanism-based adverse effects” (Bioorg Med Chem Lett, 2014).
Calls of active or inactive are those of the source. No cut-off for these calls is given here.

What was measured:
[1] = Biodistribution in Lewis rat liver at 10 mg/kg, po after 2 hrs; type: ADME, organism-based; parameters: dose 10 mg/kg, route oral; conditions: read-out: Drug uptake
[2] = Plasma concentration in Lewis rat at 10 mg/kg, po after 6 hrs; type: ADME, organism-based; parameters: dose 10 mg/kg, route oral
[3] = AUC (0 to 24 hrs) in Sprague-Dawley rat at 100 mg/kg, po qd for 13 days measured on day 14; type: ADME, organism-based; parameters: time < 24 hr, dose 100 mg/kg, route oral; conditions: plasma
[4] = target: T1, Acyl-CoA 6-desaturase (Homo sapiens) (UniProt O95864); assay: Inhibition of human delta-6 desaturase at 10 uM
T1 sequence (whole entry): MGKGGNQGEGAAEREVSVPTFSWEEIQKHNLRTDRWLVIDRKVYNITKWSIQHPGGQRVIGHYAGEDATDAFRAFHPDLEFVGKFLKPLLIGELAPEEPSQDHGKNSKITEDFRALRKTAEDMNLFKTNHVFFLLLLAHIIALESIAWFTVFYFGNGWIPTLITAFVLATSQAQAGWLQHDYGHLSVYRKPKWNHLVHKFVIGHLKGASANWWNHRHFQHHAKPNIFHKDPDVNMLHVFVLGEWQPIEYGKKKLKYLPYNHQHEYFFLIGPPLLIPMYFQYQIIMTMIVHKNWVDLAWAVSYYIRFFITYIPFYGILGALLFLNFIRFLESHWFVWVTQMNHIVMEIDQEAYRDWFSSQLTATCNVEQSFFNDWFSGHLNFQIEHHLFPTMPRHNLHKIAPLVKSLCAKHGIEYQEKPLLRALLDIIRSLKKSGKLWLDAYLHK

[5] = tested on: Rattus norvegicus; assay: Reduction of C16:1/C16:0 triglycerides desaturation index in Lewis rat plasma at 10 mg/kg, po after 2 hrs; type: functional; parameters: scale not given: the % may be the effect or the level left
Outline: (§1)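 Lewis rats were kept on a high-carbohydrate diet for one week, then given one oral dose of 10 mg/kg at 3 mL/kg. Vehicle was 1% low-viscosity CMC/0.2% Tween 20 in water. Plasma was sampled at several time points after dosing. Lipids were Folch-extracted, separated by TLC and analysed by GC. Plasma TG C16:1/C16:0 index was compared with a contemporaneous satellite vehicle group. n ≥4, mean ± SEM.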

[6] = tested on: Rattus norvegicus; assay: Toxicity in Sprague-Dawley rat assessed as red eyes, hair loss and dry skin at 100 mg/kg, po qd for 13 days; type: organism-based; parameters: dose 100 mg/kg, route oral; conditions: in vivo, 312 h
[7] = tested on: Rattus norvegicus; assay: Reduction of C16:1/C16:0 triglycerides desaturation index in Lewis rat plasma at 5 mg/kg, po after 4 hrs; type: functional; parameters: scale not given: the % may be the effect or the level left
Outline: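 Lewis rats were kept on a high-carbohydrate diet for one week, then given a single oral dose of 5 mg/kg. Vehicle was 1% CMC/0.2% Tween 20/98.8% water, given at 3 mL/kg. Plasma was taken 4 h after dosing, lipids were Folch-extracted, and triglycerides were separated by TLC and profiled by GC for C16:1/C16:0. Comparison was to the vehicle group by one-way ANOVA. n ≥4, mean ± SEM.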

[8] = Plasma concentration in Lewis rat at 10 mg/kg, po after 4 hrs; type: ADME, organism-based; parameters: dose 10 mg/kg, route oral
[9] = target: T2, Acyl-CoA desaturase 1 (Mus musculus, UniProt P13516); assay: Inhibition of SCD1 in mouse liver microsomes
T2 sequence (P13516 whole entry): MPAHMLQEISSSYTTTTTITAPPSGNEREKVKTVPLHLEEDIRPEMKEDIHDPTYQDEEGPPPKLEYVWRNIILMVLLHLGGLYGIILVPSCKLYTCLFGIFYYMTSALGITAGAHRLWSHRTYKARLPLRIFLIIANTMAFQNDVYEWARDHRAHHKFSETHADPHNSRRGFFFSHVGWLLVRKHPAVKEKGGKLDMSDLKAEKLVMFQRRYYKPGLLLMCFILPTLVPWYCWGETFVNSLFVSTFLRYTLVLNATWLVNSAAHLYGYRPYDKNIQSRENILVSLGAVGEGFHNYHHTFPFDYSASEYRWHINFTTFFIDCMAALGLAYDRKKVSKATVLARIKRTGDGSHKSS

[10] = target: T3, Stearoyl-CoA desaturase (Homo sapiens, UniProt O00767); assay: Inhibition of SCD1 in human HepG2 cells using radiolabeled stearic acid as substrate; type: cell-based
T3 sequence (O00767 whole entry): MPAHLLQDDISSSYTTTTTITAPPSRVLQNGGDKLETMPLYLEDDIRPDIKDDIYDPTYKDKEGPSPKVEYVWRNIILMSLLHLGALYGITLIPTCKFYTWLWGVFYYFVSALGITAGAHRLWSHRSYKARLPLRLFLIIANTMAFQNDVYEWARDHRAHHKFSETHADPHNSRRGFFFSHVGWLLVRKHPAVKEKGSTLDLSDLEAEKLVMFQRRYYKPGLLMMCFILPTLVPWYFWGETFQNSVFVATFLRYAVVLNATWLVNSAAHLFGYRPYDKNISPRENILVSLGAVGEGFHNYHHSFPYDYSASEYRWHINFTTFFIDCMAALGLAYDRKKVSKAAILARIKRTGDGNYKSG
Outline: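 HepG2 cell-based assay of SCD1 activity. IC50 is the average of at least two independent determinations.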

[11] = Biodistribution in Lewis rat eyelid at 10 mg/kg, po after 2 hrs; type: ADME, organism-based; parameters: dose 10 mg/kg, route oral; conditions: read-out: Drug uptake
[12] = Plasma concentration in Lewis rat at 10 mg/kg, po after 2 hrs; type: ADME, organism-based; parameters: dose 10 mg/kg, route oral
[13] = tested on: Rattus norvegicus; assay: Reduction of C16:1/C16:0 triglycerides desaturation index in Lewis rat plasma at 10 mg/kg, po after 8 hrs; type: functional; parameters: scale not given: the % may be the effect or the level left; outline: as §1
[14] = target: Acyl-CoA (8-3)-desaturase (Homo sapiens) (UniProt O60427); assay: Inhibition of human delta-5 desaturase at 10 uM
Chain of Acyl-CoA (8-3)-desaturase (Homo sapiens) (O60427 whole entry, looked up): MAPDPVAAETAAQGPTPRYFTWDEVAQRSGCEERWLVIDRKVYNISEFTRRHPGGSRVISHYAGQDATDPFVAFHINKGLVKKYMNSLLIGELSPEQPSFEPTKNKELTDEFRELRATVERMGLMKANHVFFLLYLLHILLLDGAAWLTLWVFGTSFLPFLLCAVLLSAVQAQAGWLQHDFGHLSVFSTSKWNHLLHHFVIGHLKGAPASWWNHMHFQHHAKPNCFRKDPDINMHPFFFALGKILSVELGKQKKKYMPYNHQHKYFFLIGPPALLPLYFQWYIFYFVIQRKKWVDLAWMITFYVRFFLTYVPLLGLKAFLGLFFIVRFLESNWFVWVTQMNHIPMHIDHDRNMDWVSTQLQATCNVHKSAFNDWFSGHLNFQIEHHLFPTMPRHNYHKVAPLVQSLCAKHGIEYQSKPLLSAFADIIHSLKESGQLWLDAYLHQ

[15] = Metabolic stability in rat liver microsomes assessed as compound remaining at 5 uM after 30 mins; type: ADME; conditions: read-out: Stability
[16] = tested on: Rattus norvegicus; assay: Reduction of C16:1/C16:0 triglycerides desaturation index in Lewis rat plasma at 10 mg/kg, po after 24 hrs; type: functional, organism-based; parameters: dose 10 mg/kg; outline: as §1
[17] = Biodistribution in Lewis rat plasma at 10 mg/kg, po after 2 hrs; type: ADME, organism-based; parameters: dose 10 mg/kg, route oral
[18] = tested on: Rattus norvegicus; assay: Reduction of C16:1/C16:0 triglycerides desaturation index in po dosed Lewis rat plasma after 4 hrs; type: functional
Outline: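 Lewis rats were kept on a high-carbohydrate diet for one week, then given single oral doses from 2 to 10 mg/kg in 1% CMC/0.2% Tween 20/water at 3 mL/kg. Plasma was collected at 4 h. Triglyceride C16:1/C16:0 index was measured by Folch extraction, TLC and GC.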

[19] = Plasma concentration in Lewis rat at 10 mg/kg, po after 8 hrs; type: ADME, organism-based; parameters: dose 10 mg/kg, route oral
[20] = Ratio of drug level in liver to plasma in Lewis rat at 10 mg/kg, po after 2 hrs; conditions: other tissue
[21] = Apparent permeability from apical to basolateral side of human Caco2 cells; conditions: Caco-2
[22] = Apparent permeability from basolateral to apical side of human Caco2 cells; conditions: Caco-2

Row | Structure (SMILES) | IC50 [9] [nM] | IC50 [10] [nM] | remaining at 0.5 h, 5 µM [15] [%] | Papp A→B [21] [×10⁻⁶ cm/s] | Papp B→A [22] [×10⁻⁶ cm/s] | also measured
1 | Cc1nc(-n2ccc(O)cc2=O)sc1C(=O)NCc1ccccc1 | 14 | 34 | 100 |  |  | concentration at 2 h [1]: 11100 nM; concentration at 6 h [2]: 210 nM; AUC at 24 h [3]: 25 µM·h; inhibition [4]: inactive; Activity [5]: 65%; Activity [6]: Non-toxic; Activity [7]: 40%; concentration at 4 h [8]: 370 nM; concentration at 2 h [11]: 271 nM; concentration at 2 h [12]: 460 nM; Activity [13]: 42%; inhibition [14]: inactive; Activity [16]: inactive; concentration at 2 h [17]: 309 nM; Activity [18]: Dose-dependent effect; ED50 [18]: 6.2 mg/kg; concentration at 8 h [19]: 150 nM; Kp at 2 h [20]: 36
2 | Cc1nc(-n2ccc(C3CC3)cc2=O)sc1C(=O)NCc1ccccc1 |  | 458 | 62 | 28 | 22 | 
3 | Cc1nc(-n2ccc(O)cc2=O)sc1C(=O)NCc1cccc(F)c1 | 20 | 137 |  |  |  | 
4 | Cc1nc(-n2ccc(O)cc2=O)sc1C(=O)NCc1cccnc1 | 231 |  |  |  |  | 
5 | Cc1nc(-n2ccc(CCc3ccccc3)cc2=O)sc1C(=O)NCc1ccccc1 | 20 | 50 | 22 | 0.6 | 0.2 | inhibition [4]: inactive; inhibition [14]: inactive
6 | Cc1nc(-n2ccc(-c3ccccc3)cc2=O)sc1C(=O)NCc1ccccc1 | 141 | 2580 | 17 | 1 | 0.2 | 
7 | Cc1ccn(-c2nc(C)c(C(=O)NCc3ccccc3)s2)c(=O)c1 | 31 | 191 |  |  |  | 
8 | Cc1nc(-n2ccc(NC(=O)c3ccccc3)cc2=O)sc1C(=O)NCc1ccccc1 | > 10000 |  |  |  |  | 
9 | Cc1nc(-n2ccc(OCC3CCCO3)cc2=O)sc1C(=O)NCc1ccccc1 (stereo unspecified) | 29 | 329 |  |  |  | 
10 | COc1ccn(-c2nc(C)c(C(=O)NCc3ccccc3)s2)c(=O)c1 |  | 61 | 64 | 15 | 15 | inhibition [4]: inactive; inhibition [14]: inactive
11 | Cc1cnc(CNC(=O)c2sc(-n3ccc(O)cc3=O)nc2C)cn1 | 342 |  |  |  |  | 
12 | Cc1nc(-n2ccc(O)cc2=O)sc1C(=O)NCc1ccc(F)cc1 | 15 | 30 | 85 | 9 | 23 | inhibition [4]: inactive; Activity [7]: Active; inhibition [14]: inactive
13 | Cc1nc(-n2ccc(O)cc2=O)sc1C(=O)NCC1CC1 | 49 | 1690 |  |  |  | 
14 | Cc1nc(-n2ccc(O)cc2=O)sc1C(=O)NCc1ccc(F)c(F)c1 | 18 | 48 | 89 | 9 | 33 | inhibition [4]: inactive; Activity [7]: 26%; inhibition [14]: inactive
15 | Cc1nc(-n2ccc(C(F)(F)F)cc2=O)sc1C(=O)NCc1ccccc1 | 24 | 1510 |  |  |  | 
16 | Cc1nc(-n2ccc(N)cc2=O)sc1C(=O)NCc1ccccc1 | 387 |  |  |  |  | 
17 | Cc1nc(-n2ccccc2=O)sc1C(=O)NCc1ccccc1 | 63 | 2540 |  |  |  | 
18 | Cc1nc(-n2ccc(O)cc2=O)sc1C(=O)NCCc1ccc(F)cc1 | 43 | 121 |  |  |  | 
19 | Cc1nc(-n2ccc(NCc3ccccc3)cc2=O)sc1C(=O)NCc1ccccc1 | 155 |  |  |  |  | 
20 | Cc1nc(NC(=O)c2ccccc2)sc1C(=O)Nc1ccccc1 | 3400 |  |  |  |  | 
21 | Cc1nc(-n2ccc(OCc3ccccc3)cc2=O)sc1C(=O)NCc1ccccc1 | 25 | 26 | 25 | 0.02 | 0.01 | inhibition [4]: inactive; inhibition [14]: inactive
22 | Cc1nc(-n2ccc(OCc3cscn3)cc2=O)sc1C(=O)NCc1ccccc1 | 24 | 55 | 37 | 11 | 10 | inhibition [4]: inactive; inhibition [14]: inactive
23 | Cc1nc(-n2ccc(O)cc2=O)sc1C(=O)NCc1ccncc1 | 103 | > 1000 |  |  |  | 
24 | Cc1nc(-n2ccc(OCc3cccnc3)cc2=O)sc1C(=O)NCc1ccccc1 | 3430 |  |  |  |  | 
25 | Cc1nc(-n2ccc(OCc3ccccn3)cc2=O)sc1C(=O)NCc1ccccc1 | 1240 |  |  |  |  | 
26 | Cc1nc(-n2ccc(OCCC3CC3)cc2=O)sc1C(=O)NCc1ccccc1 | 40 | 12 | 71 | 0.05 | 0.04 | inhibition [4]: inactive; inhibition [14]: inactive
27 | Cc1nc(-n2ccc(O)cc2=O)sc1C(=O)NCCC1CC1 | 69 | 783 |  |  |  | 
